Data reported in ChEMBL document CHEMBL1139766, “Discovery of potent and orally bioavailable heterocycle-based beta3-adrenergic receptor agonists, potential therapeutics for the treatment of obesity” (Bioorg Med Chem Lett, 2007).

Legend:
[1] = molecular target: T1, Beta-3 adrenergic receptor (Homo sapiens, UniProt P13945); test: Agonist activity at human adrenergic beta-3 receptor expressed in CHO cells assessed as cAMP production; type: functional, cell-based
Procedure, shortened: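 cAMP accumulation measured in CHO cells expressing cloned human β3-AR. Potency given as EC50; intrinsic activity (IA) expressed as % of isoproterenol maximum. Compounds with EC50 < 100 nM and IA > 50% tested at least twice in functional assays.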
Target sequence in this assay (P13945 whole entry): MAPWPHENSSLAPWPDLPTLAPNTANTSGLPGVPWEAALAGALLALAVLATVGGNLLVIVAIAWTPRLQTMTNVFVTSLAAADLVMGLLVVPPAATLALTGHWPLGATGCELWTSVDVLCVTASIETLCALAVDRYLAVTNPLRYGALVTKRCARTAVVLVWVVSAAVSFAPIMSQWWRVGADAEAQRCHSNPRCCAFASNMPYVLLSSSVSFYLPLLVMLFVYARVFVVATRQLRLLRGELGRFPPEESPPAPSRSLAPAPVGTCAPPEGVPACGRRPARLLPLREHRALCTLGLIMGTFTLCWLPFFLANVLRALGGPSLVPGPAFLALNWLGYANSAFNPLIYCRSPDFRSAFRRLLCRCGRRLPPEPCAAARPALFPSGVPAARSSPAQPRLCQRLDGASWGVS

[2] = molecular target: T1, Beta-3 adrenergic receptor; test: Intrinsic activity at human adrenergic beta-3 receptor expressed in CHO cells assessed as cAMP production relative to isoproterenol; type: functional, cell-based
Procedure, shortened: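 Functional readout was cAMP levels in Chinese hamster ovary cells expressing the cloned human β3 receptor. Intrinsic activity is given as a percentage of the isoproterenol maximum. Compounds with EC50 < 100 nM and IA > 50% were tested at least twice.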
Target sequence in this assay (P13945 whole entry, looked up): as the sequence (P13945 whole entry) above

[3] = molecular target: Beta-2 adrenergic receptor (Homo sapiens, UniProt P07550); test: Displacement of [125I]iodocyanopindolol from human adrenergic beta-2 receptor expressed in CHO cells; type: cell-based
[4] = molecular target: Beta-1 adrenergic receptor (Homo sapiens, UniProt P08588); test: Displacement of [125I]iodocyanopindolol from human adrenergic beta-1 receptor expressed in CHO cells; type: cell-based
Homo sapiens = species: Homo sapiens; test: Selectivity for human adrenergic beta-3 receptor over human adrenergic beta-1 receptor
Procedure, shortened: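 Selectivity came from radioligand binding on membranes of CHO cells expressing cloned human β1 or β3 receptors, using 125I-iodocyanopindolol. The β3 value is the high-affinity agonist-site KiH, taken from a two-site competition fit. The ratio is β1 Ki over β3 Ki.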

Rattus norvegicus [5] = test: Increase in oxygen consumption in rat at 3 mg/kg, po after 120 mins; type: functional
Procedure, shortened: (§1)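 Rats dosed orally (0.3, 1, 3, 10 mg/kg). Baseline O2 consumption recorded every 10 min for 3 h, then dosing with compound or vehicle and 2 h further recording. Values excluded when ambulatory activity was >100 counts/10 min, along with the first five values of the run and the first value after dosing. Change taken over 0–120 min.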

Rattus norvegicus [6] = test: Increase in oxygen consumption in rat at 10 mg/kg, po after 120 mins; type: functional; procedure, shortened: as §1
[7] = molecular target: Beta-3 adrenergic receptor (Rattus norvegicus, UniProt P26255); test: Agonist activity at rat adrenergic beta-3 receptor assessed as cAMP production; type: functional
[8] = molecular target: Beta-3 adrenergic receptor (Rattus norvegicus) (UniProt P26255); test: Intrinsic activity at rat adrenergic beta-3 receptor assessed as cAMP production relative to isoproterenol; type: functional
[9] = Solubility in phosphate buffer at pH 6.5; type: physicochemical
Procedure, shortened: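 Solubility measured in phosphate buffer at pH 6.5.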

[10] = Half life in dog; type: ADME, organism-based, Canis lupus familiaris; conditions: in vivo
Procedure, shortened: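 Half-life determined after IV dosing in dog.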

[11] = Clearance in dog; type: ADME, organism-based, Canis lupus familiaris; conditions: in vivo
[12] = Volume of distribution at steady state in dog; type: ADME, organism-based, Canis lupus familiaris; conditions: in vivo, read-out: Vdss
Rattus norvegicus [13] = test: Increase in oxygen consumption in rat at 0.3 mg/kg, po after 120 mins; type: functional; procedure, shortened: as §1
Rattus norvegicus [14] = test: Increase in oxygen consumption in rat at 1.0 mg/kg, po after 120 mins; type: functional; procedure, shortened: as §1
Rattus norvegicus [15] = species: Rattus norvegicus; test: Increase in oxygen consumption in rat after 120 mins; type: functional; conditions: 2 h; procedure, shortened: as §1
Rattus norvegicus [16] = test: Increase in heart rate in rat at 10 mg/kg; type: functional
[17] = Oral bioavailability in rat; type: ADME, organism-based; conditions: in vivo
[18] = Half life in rat; type: ADME, organism-based; conditions: in vivo
Procedure, shortened: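 Half-life determined after IV dosing in rat.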

[19] = Clearance in rat; type: ADME, organism-based; conditions: in vivo
[20] = Volume of distribution at steady state in rat; type: ADME, organism-based; conditions: in vivo, read-out: Vdss
[21] = Oral bioavailability in dog; type: ADME, organism-based, Canis lupus familiaris; conditions: in vivo

Chain of Beta-2 adrenergic receptor (P07550 whole entry): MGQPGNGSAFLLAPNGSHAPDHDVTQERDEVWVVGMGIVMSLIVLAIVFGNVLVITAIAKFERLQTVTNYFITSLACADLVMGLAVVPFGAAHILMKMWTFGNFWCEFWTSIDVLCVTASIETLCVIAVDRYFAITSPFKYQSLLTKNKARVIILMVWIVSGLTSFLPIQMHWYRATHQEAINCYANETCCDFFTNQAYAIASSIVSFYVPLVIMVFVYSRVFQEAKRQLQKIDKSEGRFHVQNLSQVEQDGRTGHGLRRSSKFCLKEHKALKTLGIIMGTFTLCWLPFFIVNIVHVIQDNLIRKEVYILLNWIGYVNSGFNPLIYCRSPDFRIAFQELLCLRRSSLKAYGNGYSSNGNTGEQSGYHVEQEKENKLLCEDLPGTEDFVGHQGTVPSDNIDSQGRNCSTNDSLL
Chain of Beta-1 adrenergic receptor (P08588 whole entry): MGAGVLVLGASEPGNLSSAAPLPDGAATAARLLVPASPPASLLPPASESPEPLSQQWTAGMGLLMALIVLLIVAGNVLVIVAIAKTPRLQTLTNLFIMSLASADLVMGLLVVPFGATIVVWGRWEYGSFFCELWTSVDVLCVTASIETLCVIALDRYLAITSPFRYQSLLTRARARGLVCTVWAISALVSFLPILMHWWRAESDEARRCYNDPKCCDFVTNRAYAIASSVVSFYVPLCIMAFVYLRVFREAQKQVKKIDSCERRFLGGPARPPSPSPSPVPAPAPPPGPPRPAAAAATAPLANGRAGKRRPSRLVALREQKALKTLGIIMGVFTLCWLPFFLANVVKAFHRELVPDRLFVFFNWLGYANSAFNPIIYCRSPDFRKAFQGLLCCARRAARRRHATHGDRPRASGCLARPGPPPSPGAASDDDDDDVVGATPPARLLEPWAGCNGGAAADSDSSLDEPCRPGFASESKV
Chain of Beta-3 adrenergic receptor (Rattus norvegicus) (P26255 whole entry): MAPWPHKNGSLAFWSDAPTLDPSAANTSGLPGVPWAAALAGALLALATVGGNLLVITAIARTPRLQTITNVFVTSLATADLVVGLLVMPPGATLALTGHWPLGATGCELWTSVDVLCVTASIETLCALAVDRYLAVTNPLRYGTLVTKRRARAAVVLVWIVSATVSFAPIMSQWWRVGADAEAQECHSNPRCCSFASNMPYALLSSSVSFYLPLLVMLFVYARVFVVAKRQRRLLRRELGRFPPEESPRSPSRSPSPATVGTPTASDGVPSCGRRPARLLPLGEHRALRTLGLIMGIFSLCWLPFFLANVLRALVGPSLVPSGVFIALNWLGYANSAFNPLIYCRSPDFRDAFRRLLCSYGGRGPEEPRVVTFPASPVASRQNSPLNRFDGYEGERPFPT
Chain of Beta-3 adrenergic receptor (Rattus norvegicus, UniProt P26255) (P26255 whole entry): as above

SMILES	EC50 [1] [nM]	Intrinsic activity [2] [%]	Ki [4] [nM]	other results
O[C@@H](CNCCOc1ccc(-c2cnco2)cc1)c1cccnc1	200	98	–	–
Cc1nc(-c2ccc(OCCNC[C@H](O)c3cccnc3)cc2)cs1	170	106	100	Ki [3]: 120 nM; Ratio Ki (Homo sapiens): 0.8; Activity (Rattus norvegicus [5]): 20%; Activity (Rattus norvegicus [6]): 32%; EC50 [7]: 13 nM; Intrinsic activity [8]: 113%
O=S(=O)(Nc1ccc(CCNC[C@H](O)c2cccnc2)cc1)c1ccc(-c2nc(-c3ccc(C(F)(F)F)cc3)cs2)cc1	–	92	–	–
O[C@@H](CNCCOc1ccc(-c2csc(-c3ccncc3)n2)cc1)c1cccnc1	65	106	97	–
CS(=O)(=O)Nc1cc([C@@H](O)CNCCc2ccc(-c3csc(-c4ccccc4)n3)cc2)ccc1Cl	490	70	–	–
CCc1nc(-c2ccc(OCCNC[C@H](O)c3cccnc3)cc2)cs1	170	106	37	–
O[C@@H](CNCCOc1ccc(-c2csc(-c3ccccc3)n2)cc1)c1cccnc1	580	53	150	Ki [3]: 500 nM
O[C@@H](CNCCc1ccc(-c2csc(-c3cccnc3)n2)cc1)c1cccnc1	1190	106	–	–
COCc1nc(-c2ccc(OCCNC[C@H](O)c3cccnc3)cc2)co1	47	110	210	–
O[C@@H](CNCCc1ccc(-c2csc(-c3ccccc3)n2)cc1)c1cccnc1	2740	108	–	–
O[C@@H](CNCCOc1ccc(-c2ncco2)cc1)c1cccnc1	520	24	–	–
O[C@@H](CNCCOc1ccc(-c2cscn2)cc1)c1cccnc1	27	85	140	Ki [3]: 10 nM; solubility [9]: > 10000 µg/mL; Ratio Ki (Homo sapiens): 14.2; Activity (Rattus norvegicus [5]): 11%; EC50 [7]: 26 nM; Intrinsic activity [8]: 104%
CC(C)c1nc(-c2ccc(OCCNC[C@H](O)c3cccnc3)cc2)co1	57	135	360	Ki [3]: 49 nM; Ratio Ki (Homo sapiens): 7.4
O[C@@H](CNCCOc1ccc(-c2cocn2)cc1)c1cccnc1	20	94	200	half-life [10]: 5.1 h; clearance [11]: 6 mL/min/kg; Vd [12]: 2.8 L/kg; Activity (Rattus norvegicus [13]): 8%; Activity (Rattus norvegicus [14]): 11%; ED20 (Rattus norvegicus [15]): 2 mg/kg; Activity (Rattus norvegicus [16]): 10%; Ki [3]: 10 nM; Ratio Ki (Homo sapiens): 20; Activity (Rattus norvegicus [5]): 29%; Activity (Rattus norvegicus [6]): 42%; bioavailability [17]: 66%; half-life [18]: 1.4 h; clearance [19]: 13 mL/min/kg; Vd [20]: 0.89 L/kg; bioavailability [21]: 59%
Cc1nc(-c2ccc(OCCNC[C@H](O)c3cccnc3)cc2)co1	37	111	400	Ki [3]: 21 nM; Ratio Ki (Homo sapiens): 19
Cc1nc(-c2ccc(CCNC[C@H](O)c3cccnc3)cc2)cs1	1360	55	–	–
CCc1nc(-c2ccc(OCCNC[C@H](O)c3cccnc3)cc2)co1	57	133	400	Ki [3]: 37 nM; Ratio Ki (Homo sapiens): 11
O[C@@H](CNCCc1ccc(-c2csc(C(F)(F)F)n2)cc1)c1cccnc1	4490	94	–	–
O[C@@H](CNCCOc1ccc(-c2coc(COCc3ccccc3)n2)cc1)c1cccnc1	220	137	50	–
O[C@@H](CNCCOc1ccc(-c2csc(-c3cccnc3)n2)cc1)c1cccnc1	120	121	120	–
Cc1ocnc1-c1ccc(OCCNC[C@H](O)c2cccnc2)cc1	309	80	170	–
O[C@@H](CNCCOc1ccc(-c2csc(C(F)(F)F)n2)cc1)c1cccnc1	200	150	100	–
Cc1nc(-c2ccc(OCCNC[C@H](O)c3cccnc3)cc2)c(C)o1	606	75	1550	–
OCc1nc(-c2ccc(OCCNC[C@H](O)c3cccnc3)cc2)co1	42	94	270	Ki [3]: 30 nM; Ratio Ki (Homo sapiens): 8.6
Cc1nc(-c2ccc(CCNC[C@H](O)c3ccc(Cl)c(NS(C)(=O)=O)c3)cc2)cs1	230	121	–	–
CCc1nc(-c2ccc(CCNC[C@H](O)c3ccc(Cl)c(NS(C)(=O)=O)c3)cc2)cs1	130	95	–	–
O[C@@H](CNCCOc1ccc(-c2csc(C3CCCC3)n2)cc1)c1cccnc1	290	159	130	–
CCc1nc(-c2ccc(CCNC[C@H](O)c3cccnc3)cc2)cs1	2250	80	–	–
